Reference: ChEMBL document CHEMBL1146124, “Kinesin spindle protein (KSP) inhibitors. Part 3: synthesis and evaluation of phenolic 2,4-diaryl-2,5-dihydropyrroles with reduced hERG binding and employment of a phosphate prodrug strategy for aqueous solubility” (Bioorg Med Chem Lett, 2006)

Assays:
[1] = target: T1, Kinesin-like protein KIF11 (Homo sapiens, UniProt P52732); test: Inhibition of KSP by ATPase assay
T1 sequence (P52732 whole entry): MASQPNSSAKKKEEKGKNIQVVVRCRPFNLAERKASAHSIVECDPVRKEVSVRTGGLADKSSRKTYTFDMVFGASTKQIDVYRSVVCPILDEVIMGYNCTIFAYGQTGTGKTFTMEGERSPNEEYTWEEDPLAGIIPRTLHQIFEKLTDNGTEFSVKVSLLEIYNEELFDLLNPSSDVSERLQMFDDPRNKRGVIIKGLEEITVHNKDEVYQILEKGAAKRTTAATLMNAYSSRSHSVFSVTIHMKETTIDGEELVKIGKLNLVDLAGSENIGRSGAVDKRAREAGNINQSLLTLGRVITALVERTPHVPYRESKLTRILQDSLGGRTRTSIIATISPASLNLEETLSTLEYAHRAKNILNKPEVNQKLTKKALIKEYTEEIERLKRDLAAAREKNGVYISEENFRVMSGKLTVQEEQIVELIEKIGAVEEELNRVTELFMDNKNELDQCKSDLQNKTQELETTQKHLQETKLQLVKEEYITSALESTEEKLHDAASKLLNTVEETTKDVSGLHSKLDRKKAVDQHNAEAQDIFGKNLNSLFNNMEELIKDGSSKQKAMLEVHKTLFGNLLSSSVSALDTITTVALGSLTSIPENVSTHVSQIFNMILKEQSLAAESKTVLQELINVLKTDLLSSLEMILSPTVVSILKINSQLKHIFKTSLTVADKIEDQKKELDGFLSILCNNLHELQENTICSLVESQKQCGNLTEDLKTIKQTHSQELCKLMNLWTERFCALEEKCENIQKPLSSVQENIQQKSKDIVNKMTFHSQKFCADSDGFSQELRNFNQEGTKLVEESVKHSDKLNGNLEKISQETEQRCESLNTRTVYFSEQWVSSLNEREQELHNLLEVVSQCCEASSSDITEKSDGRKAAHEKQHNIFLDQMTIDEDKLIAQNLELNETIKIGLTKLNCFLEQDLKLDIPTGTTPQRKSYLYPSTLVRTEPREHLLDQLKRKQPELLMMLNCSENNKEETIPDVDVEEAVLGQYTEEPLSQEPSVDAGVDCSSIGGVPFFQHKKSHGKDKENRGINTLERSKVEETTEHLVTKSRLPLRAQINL

A2780 = test: Mitotic arrest in A2780 cells; type: functional, cell-based; details: Homo sapiens
Summary of the method: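 M-phase arrest read out by antibody-based detection of phosphonucleolin. Values are the average of at least two determinations, with standard deviations of 25–50%.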

[2] = Plasma clearance in dog at 0.4 mg/kg, iv; type: ADME, organism-based, Canis lupus familiaris; design: dose 0.4 mg/kg, route intravenous
Summary of the method: (§1)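 Given intravenously to dogs at 0.4 mpk, with DMSO as the vehicle.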

[3] = Half life in dog at 0.4 mg/kg, iv; type: ADME, organism-based, Canis lupus familiaris; design: dose 0.4 mg/kg, route intravenous; details: in vivo; summary of the method: as §1
[4] = Plasma clearance in rat at 1 mg/kg, iv; type: ADME, organism-based; design: dose 1 mg/kg, route intravenous
Summary of the method: (§2)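 Given intravenously to rats at 1 mpk, with DMSO as the vehicle.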

[5] = Half life in rat at 1 mg/kg, iv; type: ADME, organism-based; design: dose 1 mg/kg, route intravenous; details: in vivo; summary of the method: as §2
[6] = target: Voltage-gated inwardly rectifying potassium channel KCNH2 (Homo sapiens, UniProt Q12809); test: Inhibitory activity against human hERG receptor expressed in HEK cells
Sequence of Voltage-gated inwardly rectifying potassium channel KCNH2 (Q12809 whole entry): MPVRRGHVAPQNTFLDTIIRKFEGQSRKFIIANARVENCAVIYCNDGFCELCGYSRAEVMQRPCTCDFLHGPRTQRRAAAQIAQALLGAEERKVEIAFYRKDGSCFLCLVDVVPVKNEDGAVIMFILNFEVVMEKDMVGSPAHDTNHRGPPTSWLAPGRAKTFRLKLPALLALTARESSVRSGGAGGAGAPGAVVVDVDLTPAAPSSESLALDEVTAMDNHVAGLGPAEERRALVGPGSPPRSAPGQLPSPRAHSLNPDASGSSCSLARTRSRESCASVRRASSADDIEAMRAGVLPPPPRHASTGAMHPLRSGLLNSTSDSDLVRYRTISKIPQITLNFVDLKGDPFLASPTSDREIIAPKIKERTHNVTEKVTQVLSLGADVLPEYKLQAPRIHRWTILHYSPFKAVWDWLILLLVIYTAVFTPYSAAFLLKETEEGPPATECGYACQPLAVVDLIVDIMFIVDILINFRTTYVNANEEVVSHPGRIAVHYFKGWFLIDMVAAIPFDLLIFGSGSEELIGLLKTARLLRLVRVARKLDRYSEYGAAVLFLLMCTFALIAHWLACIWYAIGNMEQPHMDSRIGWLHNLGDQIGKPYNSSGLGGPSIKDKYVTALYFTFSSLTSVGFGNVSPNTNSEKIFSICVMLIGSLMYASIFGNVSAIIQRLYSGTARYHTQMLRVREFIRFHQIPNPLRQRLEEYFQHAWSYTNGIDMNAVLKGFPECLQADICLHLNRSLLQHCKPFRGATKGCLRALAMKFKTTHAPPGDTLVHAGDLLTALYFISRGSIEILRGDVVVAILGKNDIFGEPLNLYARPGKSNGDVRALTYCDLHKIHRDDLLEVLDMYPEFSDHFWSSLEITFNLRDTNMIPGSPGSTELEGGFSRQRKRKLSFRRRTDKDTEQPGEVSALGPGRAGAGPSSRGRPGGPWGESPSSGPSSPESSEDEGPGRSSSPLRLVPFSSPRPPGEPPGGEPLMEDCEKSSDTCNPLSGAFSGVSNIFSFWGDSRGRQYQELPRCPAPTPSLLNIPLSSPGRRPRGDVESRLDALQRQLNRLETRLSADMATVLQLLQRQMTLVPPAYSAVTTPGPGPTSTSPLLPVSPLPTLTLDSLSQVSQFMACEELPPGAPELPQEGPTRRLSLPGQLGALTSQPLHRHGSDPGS

Canis familiaris = test: Ratio of AUC's for parent compound after prodrug dosing and parent compound dosing in dog at 0.4 mg/kg, iv; type: ADME, organism-based, Canis lupus familiaris; design: dose 0.4 mg/kg, route intravenous; details: in vivo
Summary of the method: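 Prodrug and parent were each given intravenously in DMSO to dogs at 0.4 mpk. The value is the AUC of parent after prodrug dosing divided by the AUC after direct parent dosing, expressed as a percentage.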

Rattus norvegicus = test: Ratio of AUC's for parent compound after prodrug dosing and parent compound dosing in rat at 1 mg/kg, iv; type: ADME, organism-based; design: dose 1 mg/kg, route intravenous; details: in vivo
Summary of the method: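 Prodrug and parent were each given intravenously in DMSO to rats at 1 mpk. The value is the AUC of parent after prodrug dosing divided by the AUC after direct parent dosing, expressed as a percentage.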

Compound | IC50 [1] | EC50 (A2780) | half-life [3] | half-life [5] | other results
CC(C)(C)[C@H](O)C(=O)N1CC(c2cc(F)ccc2F)=C[C@H]1c1cccc(O)c1 | 1.3 nM | 2.6 nM | – | – | –
CN(C)C(=O)N1CC(c2cc(F)ccc2F)=C[C@H]1c1cccc(O)c1 | 7 nM | 22 nM | 90 min | 18 min | clearance [2]: 13 mL/min/kg; clearance [4]: 68 mL/min/kg
CC(C)(C)[C@H](NC(=O)OCCOP(=O)(O)O)C(=O)N1CC(c2cc(F)ccc2F)=C[C@H]1c1ccccc1 | – | – | < 6 min | < 6 min | –
CC(C)(C)C(=O)N1CC(c2cc(F)ccc2F)=C[C@H]1c1cccc(O)c1 | 13 nM | 37 nM | – | – | IC50 [6]: 7.8 µM
CN(CCO)C(=O)N1CC(c2cc(F)ccc2F)=C[C@H]1c1cccc(O)c1 | 4 nM | 9.1 nM | – | – | –
CN(C(=O)N1CC(c2cc(F)ccc2F)=CC1c1cccc(O)c1)C1CCNCC1 (racemic) | 5.5 nM | 8.5 nM | – | – | –
CN(C)C(=O)N1CC(c2cc(F)ccc2F)=C[C@H]1c1cccc(OP(=O)(O)O)c1 | – | – | 15 min | 9 min | –
O=C([C@@H](O)C1CC1)N1CC(c2cc(F)ccc2F)=C[C@H]1c1cccc(O)c1 | 2.9 nM | 3.1 nM | – | – | –
CC(C)(C)[C@H](NC(=O)OCCO)C(=O)N1CC(c2cc(F)ccc2F)=C[C@H]1c1ccccc1 | – | – | 168 min | 18 min | clearance [2]: 11 mL/min/kg; clearance [4]: 68 mL/min/kg; Ratio AUC (Canis familiaris): 38%; Ratio AUC (Rattus norvegicus): 57%
N[C@H](C(=O)N1CC(c2cc(F)ccc2F)=C[C@H]1c1cccc(O)c1)C1CC1 | 0.5 nM | 3 nM | – | – | –
CC(C)[C@H](N)C(=O)N1CC(c2cc(F)ccc2F)=C[C@H]1c1cccc(O)c1 | 1.2 nM | 3.3 nM | – | – | –
